Assay results taken from ChEMBL document CHEMBL1158582, “Novel DNA intercalators without basic side chains as efficient antitumor agents: design, synthesis and evaluation of benzo-[c,d]-indol-malononitrile derivatives” (Bioorg Med Chem, 2010).
The source made the active and inactive calls. The calls are words filed in the database; no cut-off is given here.

Assays:
[1] = system: SMMC-7721; assay: Cytotoxicity against human SMMC7721 cells after 48 hrs by MTT assay; assay type: functional, cell-based; conditions: SMMC-7721, 48 h
In short: (§1)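 MTT assay, cells incubated 48 h with a range of compound concentrations. MTT (5 mg/mL in PBS) added, 3 h, formazan dissolved in lysis buffer (200 g/L SDS, 50% formamide, pH 4.7), absorbance read at 570 nm. At least three independent experiments; mean percent absorbance plotted against concentration to give IC50.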

[2] = system: Nucleic Acid; assay: Induction of DNA damage-mediated relaxation of Escherichia coli super coiled pBR322 DNA assessed as formation of linear form-3 DNA after 3 hrs under light condition by UV transilluminator; assay type: nucleic-acid assay
In short: (§2)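 Supercoiled pBR322 (25 ng/µL) in 20 mM Tris–HCl pH 7.5 with 50 µM compound under light irradiation for 3 h; irradiated DNA alone as control. Products resolved on 1% agarose in 0.5× TAE containing 0.5 µg/mL EB, 80 V, 1.5 h.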

[3] = system: MCF7; assay: Cytotoxicity against human MCF7 cells after 48 hrs by MTT assay; assay type: functional, cell-based; conditions: MCF7, 48 h; in short: as §1
[4] = system: Nucleic Acid; assay: Induction of DNA damage-mediated relaxation of Escherichia coli super coiled pBR322 DNA assessed as formation of linear form-3 DNA after 12 hrs under dark condition by UV transilluminator; assay type: nucleic-acid assay
In short: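 Supercoiled pBR322 (25 ng/µL) in 20 mM Tris–HCl pH 7.5 with 50 µM compound, 12 h at 4 °C in the dark. Quenched with loading buffer; 1% agarose gel in 0.5× TAE with 0.5 µg/mL EB, 80 V, 1.5 h.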

[5] = system: Nucleic Acid; assay: Induction of DNA damage-mediated relaxation of Escherichia coli super coiled pBR322 DNA assessed as formation of open circular form-2 DNA after 3 hrs under light condition by UV transilluminator; assay type: nucleic-acid assay; in short: as §2
[6] = system: Nucleic Acid; assay: Binding affinity to calf thymus DNA assessed as DNA intercalation at 100 uM by UV-visible spectrophotometry; assay type: nucleic-acid assay; conditions: Bos taurus; 25 uM; in the assay text read “at 25 uM” for “at 100 uM”
In short: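 UV–vis titration: compound fixed at 25 µM, CT DNA concentration increased; bathochromic shift and hypochromicity taken as the sign of intercalation, isosbestic point followed.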

[7] = system: Nucleic Acid; assay: Binding affinity to DNA assessed as decrease in ethidium bromide fluorescence at 5 uM by fluorescence spectroscopy; assay type: nucleic-acid assay
In short: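 Fluorescence displacement of ethidium bromide bound to DNA; loss of EB fluorescence taken as displacement by the test agent. Compound alone with DNA measured as a control for the compound's own fluorescence.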

[8] = system: Nucleic Acid; assay: Binding affinity to calf thymus DNA assessed as increase in DNA viscosity by viscometric titration; assay type: nucleic-acid assay; conditions: Bos taurus
In short: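 CT DNA sonicated 10 min and filtered through 0.45 µm membrane; DNA 100 µM. Titrations in an Ubbelohde viscometer in a thermostated bath held at 25 ± 0.1 °C.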

Activity [6]	Activity [7]	Activity [8]	Structure (SMILES)	IC50 [1]	Activity [2]	IC50 [3]	Activity [4]	Activity [5]
			C=CCn1c(=C(C#N)C#N)c2cccc3cccc1c32	175 nM	Active	4.73 µM	Active	Active
			N#CC(C#N)=c1c2cccc3cccc(c32)n1CCBr	210 nM		5.38 µM	Active	Active
Active	Active	Active	C#CCn1c(=C(C#N)C#N)c2cccc3cccc1c32	728 nM	Active	12.5 µM	Active	Active
			N#CCn1c(=C(C#N)C#N)c2cccc3cccc1c32	260 nM	Active	13.5 µM	Active	Active
Active			CC(=O)n1c(=C(C#N)C#N)c2cccc3cccc1c32	115 nM		0.003 µM	Active	Active
inactive			N#CC(C#N)=c1c2cccc3cccc(c32)n1C(=O)c1ccccc1	8800 nM		15.3 µM	Active	Active
			N#CC(C#N)=c1c2cccc3cccc(c32)n1CCCCl	354 nM		6.93 µM	Active	Active
